# In the RNAGym collection of RNA variant scans (doi:10.1126/science.aae0568):
# Variants at the floor of the assay were thinned out.
# B1: tRNA (parent)
# chain: GUUCCGUUGGCGUAAUGGUAACGCGUCUCCCUCCUAAGGAGAAGACUGCGGGUUCGAGUCCCGUACGGAACG
# Variants of: B1
# Experiment: yeast fitness relative to wild type (ratio to wild type); higher = fitter; tRNA-Arg(CCU), competitive growth, 37 C, YPD
# Procedure, shortened: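 Variants of the tRNA-Arg(CCU) gene were chemically synthesised with a 3% per-site mutation rate across 69 sites and placed at the native genomic locus in Saccharomyces cerevisiae. Six parallel replicates of the pooled strains were competed in YPD at 37°C for 24 hours, and gene amplicons from the start and end populations were read by 100-nucleotide paired-end sequencing. Darwinian fitness relative to wild type was derived from changes in genotype frequencies. Genotypes required ≥ 100 starting reads, and estimates < 0.5 were set to 0.5.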
row,Variant,yeast fitness
1,GUUCCGUUGGCGUAAUGGUAACGCGUCUCCCUCCUAAGGAGAAGUCUGUGGGUUCGAGUCCCGUACGGAACG,1.07
2,GUUCCGUUGGCGUAAUGGUAACGCGUCUCCCUCCUAAGGAGAAGUCUGUGGGUUCGAGUCGCGUACGGAACG,0.582
3,GUUCCGUUGGCGUAAUGGUAACGCGUCUCCCUCCUAAGGAGAAGGCUGCGGGUUCAAGACCCGUACGGAACG,≤ 0.5
4,GUUCCGUUGGCGUAAUGGUAACGCGUCUCCCUCCUAAGGAGAAGUCUGCGGGUUUGAGUCCCGUACGGAACG,0.743
5,GUUCCGUUGGCGUAAUGGUAACGCGUCUCCCUCCUAAGGAGAAGGCUGCGGGUUCGACUCCCGUACGGAACG,0.958
6,GUUCCGUUGGCGUAAUGGUAACGCGUCUCCCUCCUAAGGAGAAGUCUGGGGGUUGGAGUCCCGUACCGAACG,0.532
7,GUUCCGUUGGCGUAAUGGUAACGCGUCUCCCUCCUAAGGAGAAGUCUGCGAGUUCGAGUCCCGUACGGAACG,0.919
8,GUUCCGUUGGCGUAAUGGUAACGCGUCUCCCUCCUAAGGAGAAGGCUGCGGGUUCGGGUCCCGUACGGAACG,0.943
9,GUUCCGUUGGCGUAAUGGUAACGCGUCUCCCUCCUAAGGAGAAGGCUGCGGGUUCGAGUCCCAUACGAAACG,0.536
10,GUUCCGUUGGCGUAAUGGUAACGCGUCUCCCUCCUAAGGAGAAGGCUGCGGGUGCGAGUCCCGUACGGAACG,0.563
11,GUUCCGUUGGCGUAAUGGUAACGCGUCUCCCUCCUAAGGAGAAGUCUGCGGGUUCGAGUUCCGUACGGAACG,0.737
12,GUUCCGUUGGCGUAAUGGUAACGCGUCUCCCUCCUAAGGAGAAGUCUGCGGGUUCGAGUCCCGUGCGGAACG,0.947
13,GUUCCGUUGGCGUAAUGGUAACGCGUCUCCCUCCUAAGGAGAAGUCUGCGGGUUCGAGUCCCGUUCGGAACG,0.959
14,GUUCCGUUGGCGUAAUGGUAACGCGUCUCCCUCCUAAGGAGAAGUCUGCGGGUUCGAGUCCCGUACGGAUCG,0.925
15,GUUCCGUUGGCGUAAUGGUAACGCGUCUCCCUCCUAAGGAGAAGUCUGCGGGUUCGAGUCCCGUACGGAGCG,1.09
16,GUUCCGUUGGCGUAAUGGUAACGCGUCUCCCUCCUAAGGAGAAGUGUGCGGAUUCGAGUCCCGUACGGAACG,0.578
17,GUUCCGUUGGCGUAAUGGUAACGCGUCUCCCUCCUAAGGAGAAGUCUACGGGUUCGAGUCCCGUACGGAACG,0.824
18,GUUCCGUUGGCGUAAUGGUAACGCGUCUCCCUCCUAAGGAGAAGUCUGCGGGUUUGAGUCCCGUACGGACCG,0.589
19,GUUCCGUUGGCGUAAUGGUAACGCGUCUCCCUCCUAAGGAGAAGUCUGCGGGUUCGAGUCGCGUCCGGAACG,≤ 0.5

row,Variant,yeast fitness
1,GUUCCGUUGGCGUAAUGGUAACGCGUCUCCCUCCUAAGGAGAAGGCAGCGGGUUCGAGUCCCGUACGGAACG,0.91
2,GUUCCGUUGGCGUAAUGGUAACGCGUCUCCCUCCUAAGGAGAAGUCUGCGGGUUCGAGUCCCGUACGGAACG,0.99
3,GUUCCGUUGGCGUAAUGGUAACGCGUCUCCCUCCUAAGGAGAAGGCUGCGGGUUCGAGUCCCGUCCGGAACG,0.868
4,GUUCCGUUGGCGUAAUGGUAACGCGUCUCCCUCCUAAGGAGAAGGCUGCGGGUUCGAGUCCCGUUCGGAACG,0.911
5,GUUCCGUUGGCGUAAUGGUAACGCGUCUCCCUCCUAAGGAGAAGGCUGCGGGGUCGAGUCCCGUACGGAACG,0.586
6,GUUCCGUUGGCGUAAUGGUAACGCGUCUCCCUCCUAAGGAGAAGGCUGCGGGUUCGAGUCCCGUAUGGAACG,0.952
7,GUUCCGUUGGCGUAAUGGUAACGCGUCUCCCUCCUAAGGAGAAGGCUGCGGGUUCGAGUACAGUACGGAACG,0.57
8,GUUCCGUUGGCGUAAUGGUAACGCGUCUCCCUCCUAAGGAGAAGGUUGCGGGUUCGAGUCCCGUACGGAACG,0.991
9,GUUCCGUUGGCGUAAUGGUAACGCGUCUCCCUCCUAAGGAGAAGGAUGCGGGUUCGAGUCCCGUACGGAACG,0.916
10,GUUCCGUUGGCGUAAUGGUAACGCGUCUCCCUCCUAAGGAGAAGGCUGCGGGUUCGACUCCCGUACUCAACG,≤ 0.5
11,GUUCCGUUGGCGUAAUGGUAACGCGUCUCCCUCCUAAGGAGAAGGCUGCGGGUUCGAGUACCGUACGGAACG,0.632
12,GUUCCGUUGGCGUAAUGGUAACGCGUCUCCCUCCUAAGGAGAAGUCUACGGGUUAGAGUCCCGUCCGGAACG,≤ 0.5
13,GUUCCGUUGGCGUAAUGGUAACGCGUCUCCCUCCUAAGGAGAAGUCUGGGGGUUCGAGUCCCGUUCGGAACG,0.599
14,GUUCCGUUGGCGUAAUGGUAACGCGUCUCCCUCCUAAGGAGAAGUUUGCGGGUUCGUGUCCCGUACGGAACG,0.539
15,GUUCCGUUGGCGUAAUGGUAACGCGUCUCCCUCCUAAGGAGAAGGCUGCGGGUUCGAGUCCUGUACGGAACG,0.968
16,GUUCCGUUGGCGUAAUGGUAACGCGUCUCCCUCCUAAGGAGAAGGCUGUGGGUUCGAGUCCCGUACGGAACG,0.941
17,GUUCCGUUGGCGUAAUGGUAACGCGUCUCCCUCCUAAGGAGAAGGCUGGGGGUUCGAGUCCCGUACGGAACG,0.712
18,GUUCCGUUGGCGUAAUGGUAACGCGUCUCCCUCCUAAGGAGAAGGCUGCGGGUUCCAGUCCCGUACGGAACG,0.604
